Our source for the Activity and TDI values is ChEMBL document CHEMBL3804796, “Discovery of Novel 3,3-Disubstituted Piperidines as Orally Bioavailable, Potent, and Efficacious HDM2-p53 Inhibitors” (ACS Med Chem Lett, 2016).

One data set concerns MCF7. The experiment in a line: Antiproliferative activity against human MCF7 cells expressing wild type p53 after 72 hrs by CellTitre-Glo assay. Type of data set: functional, cell-based. A digest of the protocol: (§1)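 Cell lines exposed to compound for 72 h; viability read by CellTiter-Glo and IC50 derived. p53 coding-region mutation status of each line established by direct sequencing.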

The target in the next data set is Cytochrome P450 3A4 (Homo sapiens, UniProt P08684). In words: Time dependent inhibition of CYP3A4 (unknown origin). In kind it is ADME.
Chain of Cytochrome P450 3A4 (P08684 whole entry): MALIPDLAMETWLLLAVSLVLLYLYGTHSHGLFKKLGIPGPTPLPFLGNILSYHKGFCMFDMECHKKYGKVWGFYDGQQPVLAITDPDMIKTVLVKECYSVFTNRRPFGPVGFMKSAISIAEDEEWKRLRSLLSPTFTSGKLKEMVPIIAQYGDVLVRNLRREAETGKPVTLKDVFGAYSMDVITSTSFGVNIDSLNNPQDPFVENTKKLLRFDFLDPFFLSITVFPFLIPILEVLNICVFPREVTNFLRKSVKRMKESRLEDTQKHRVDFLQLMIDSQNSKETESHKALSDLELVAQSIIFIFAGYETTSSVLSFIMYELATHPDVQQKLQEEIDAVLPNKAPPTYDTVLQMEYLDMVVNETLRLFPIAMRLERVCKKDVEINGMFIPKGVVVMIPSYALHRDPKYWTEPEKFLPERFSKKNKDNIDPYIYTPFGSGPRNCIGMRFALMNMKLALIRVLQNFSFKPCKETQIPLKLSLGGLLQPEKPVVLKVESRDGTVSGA
The next data set has as its system SR. In words: Antiproliferative activity against human SR cells expressing wild type p53 after 72 hrs by CellTitre-Glo assay. Type of data set: functional, cell-based. A digest of the protocol: as §1
The next data set has as its system CAKI-1. In words: Antiproliferative activity against human Caki1 cells expressing wild type p53 after 72 hrs by CellTitre-Glo assay. Type of data set: functional, cell-based. A digest of the protocol: as §1

The source made the active and inactive calls. The calls are words filed in the database; no cut-off is given here.

Regarding `CCC[C@H]1N(C(=O)c2cnccc2C(F)(F)F)CCC[C@@]1(Oc1csc(C(F)(F)F)c1)C(=O)N1CCN(c2ccccc2OCCCC(=O)O)CC1`, the outcome in the data set with MCF7, in the data set with SR and in the data set on CAKI-1 was Active. Further, the TDI result on Cytochrome P450 3A4 is on record as “Active”.
